Experimental data as given in ChEMBL document CHEMBL1152244, “Proteochemometrics analysis of substrate interactions with dengue virus NS3 proteases” (Bioorg Med Chem, 2008).
Non-standard residues stand in square brackets, D forms with d. Residues, ends and D or L forms follow the SMILES beside them. Tyr(3-NO2) = N[C@@H](Cc1ccc(O)c([N+](=O)[O-])c1)C(=O)O; 2Abz = Nc1ccccc1C(=O)O

What was measured:
dengue virus type 4 = experiment: Activity of dengue virus 4 recombinant NS3 protease expressed in Escherichia coli C41(DE3) by fluorogenic assay
How it was run: (§1)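 NS2B(H)-NS3pro from inclusion bodies, Ni-chelate and gel filtration purified under 8 M urea, refolded by dialysis. Internally quenched Abz–RRRR-XXXX–nY–NH2 peptides, 1–100 µM (12 points), enzyme 150–200 nM, 50 mM Tris–HCl pH 9.0, 20% glycerol, 37 °C. Cleavage read as fluorescence, ex 320/em 420 nm. Initial rates fitted to give Km and kcat, averaged over ≥3 independent measurements.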

dengue virus type 2 = experiment: Activity of dengue virus 2 recombinant NS3 protease expressed in Escherichia coli C41(DE3) by fluorogenic assay; how it was run: as §1
dengue virus type 3 = experiment: Activity of dengue virus 3 recombinant NS3 protease expressed in Escherichia coli C41(DE3) by fluorogenic assay; how it was run: as §1
dengue virus type 1 = experiment: Activity of dengue virus 1 recombinant NS3 protease expressed in Escherichia coli C41(DE3) by fluorogenic assay; how it was run: as §1

Km (dengue virus type 4) [µM]	kcat (dengue virus type 4) [s⁻¹]	Km (dengue virus type 2) [µM]	kcat (dengue virus type 2) [s⁻¹]	Km (dengue virus type 3) [µM]	kcat (dengue virus type 3) [s⁻¹]	Km (dengue virus type 1) [µM]	kcat (dengue virus type 1) [s⁻¹]	Compound
4.79	0.0398	2.87	0.0065					NC(=O)[C@H](Cc1ccc(O)c([N+](=O)[O-])c1)NC(=O)[C@H](CS)NC(=O)CNC(=O)[C@H](Cc1c[nH]c2ccccc12)NC(=O)[C@H](CO)NC(=O)c1ccccc1N (H-[2Abz]SWGC[Tyr(3-NO2)]-NH2)
36.9	0.113	18.3	0.0125	21.2	0.0153	31.4	0.0352	CC(C)[C@H](NC(=O)[C@H](C)NC(=O)[C@H](C)NC(=O)c1ccccc1N)C(=O)N[C@@H](CC(=O)O)C(=O)N[C@@H](Cc1ccc(O)c([N+](=O)[O-])c1)C(N)=O (H-[2Abz]AAVD[Tyr(3-NO2)]-NH2)
7.06	0.0757	4.26	0.0163	19.7	0.0292			CC(C)[C@H](NC(=O)CNC(=O)[C@H](CO)NC(=O)c1ccccc1N)C(=O)N[C@@H](CS)C(=O)N[C@@H](Cc1ccc(O)c([N+](=O)[O-])c1)C(N)=O (H-[2Abz]SGVC[Tyr(3-NO2)]-NH2)
3.28	0.0157	8.81	0.00233	10	0.00283			NC(=O)C[C@H](NC(=O)[C@H](Cc1cnc[nH]1)NC(=O)c1ccccc1N)C(=O)N[C@@H](CS)C(=O)N[C@@H](CS)C(=O)N[C@@H](Cc1ccc(O)c([N+](=O)[O-])c1)C(N)=O (H-[2Abz]HNCC[Tyr(3-NO2)]-NH2)
7.25	0.00417	5.77	0.00117	19.6	0.000833	16.7	0.00633	NC(=O)[C@H](Cc1ccc(O)c([N+](=O)[O-])c1)NC(=O)[C@H](Cc1cnc[nH]1)NC(=O)[C@@H]1CCCN1C(=O)[C@H](CO)NC(=O)[C@H](Cc1cnc[nH]1)NC(=O)c1ccccc1N (H-[2Abz]HSPH[Tyr(3-NO2)]-NH2)
10.8	0.0553	2.19	0.00567	10.6	0.0105	23.9	0.06	CC(C)C[C@H](NC(=O)[C@@H](NC(=O)CNC(=O)[C@H](C)NC(=O)c1ccccc1N)C(C)C)C(=O)N[C@@H](Cc1ccc(O)c([N+](=O)[O-])c1)C(N)=O (H-[2Abz]AGVL[Tyr(3-NO2)]-NH2)
9.77	0.0783	11.4	0.0123	11.3	0.0285	26.3	0.0685	NC(=O)[C@H](Cc1ccc(O)c([N+](=O)[O-])c1)NC(=O)[C@H](CC(=O)O)NC(=O)[C@H](CS)NC(=O)[C@H](Cc1cnc[nH]1)NC(=O)[C@H](CO)NC(=O)c1ccccc1N (H-[2Abz]SHCD[Tyr(3-NO2)]-NH2)
7.79	0.0782	4.66	0.0157	18.9	0.0237	17.4	0.0825	C[C@H](NC(=O)CNC(=O)c1ccccc1N)C(=O)N[C@H](C(=O)N[C@@H](Cc1cnc[nH]1)C(=O)N[C@@H](Cc1ccc(O)c([N+](=O)[O-])c1)C(N)=O)[C@@H](C)O (H-[2Abz]GATH[Tyr(3-NO2)]-NH2)
22.7	0.282	3.44	0.031	24.9	0.0557	25.5	0.166	CSCC[C@H](NC(=O)CNC(=O)[C@H](C)NC(=O)[C@H](CO)NC(=O)c1ccccc1N)C(=O)N[C@@H](Cc1ccc(O)c([N+](=O)[O-])c1)C(N)=O (H-[2Abz]SAGM[Tyr(3-NO2)]-NH2)
16.3	0.018	14.1	0.00233			8.83	0.00617	CC(C)C[C@H](NC(=O)[C@H](Cc1cnc[nH]1)NC(=O)c1ccccc1N)C(=O)N[C@H](C(=O)N[C@@H](Cc1cnc[nH]1)C(=O)N[C@@H](Cc1ccc(O)c([N+](=O)[O-])c1)C(N)=O)C(C)C (H-[2Abz]HLVH[Tyr(3-NO2)]-NH2)
11.5	0.021	13.2	0.003	41.5	0.007	31.9	0.0202	NC(=O)[C@H](Cc1ccc(O)c([N+](=O)[O-])c1)NC(=O)[C@H](CS)NC(=O)[C@@H]1CCCN1C(=O)[C@H](CC(=O)O)NC(=O)CNC(=O)c1ccccc1N (H-[2Abz]GDPC[Tyr(3-NO2)]-NH2)
23.1	0.014	12.8	0.00117	11.1	0.00333	15.2	0.00767	C[C@@H](O)[C@H](NC(=O)[C@H](CO)NC(=O)[C@H](CC(=O)O)NC(=O)c1ccccc1N)C(=O)N[C@@H](CS)C(=O)N[C@@H](Cc1ccc(O)c([N+](=O)[O-])c1)C(N)=O (H-[2Abz]DSTC[Tyr(3-NO2)]-NH2)
14.8	0.078	17.2	0.0157	42.2	0.0145	18.1	0.0313	C[C@@H](O)[C@H](NC(=O)[C@H](CO)NC(=O)c1ccccc1N)C(=O)N1CCC[C@H]1C(=O)N[C@@H](Cc1cnc[nH]1)C(=O)N[C@@H](Cc1ccc(O)c([N+](=O)[O-])c1)C(N)=O (H-[2Abz]STPH[Tyr(3-NO2)]-NH2)
9.05	0.00783	7.02	0.0015	20.8	0.00283	22.9	0.0128	NC(=O)[C@H](Cc1ccc(O)c([N+](=O)[O-])c1)NC(=O)[C@H](Cc1cnc[nH]1)NC(=O)[C@H](CS)NC(=O)CNC(=O)[C@H](CC(=O)O)NC(=O)c1ccccc1N (H-[2Abz]DGCH[Tyr(3-NO2)]-NH2)
8.22	0.0852	2.46	0.00917	12.1	0.012	17.9	0.0818	CSCC[C@H](NC(=O)CNC(=O)[C@H](C)NC(=O)[C@H](C)NC(=O)c1ccccc1N)C(=O)N[C@@H](Cc1ccc(O)c([N+](=O)[O-])c1)C(N)=O (H-[2Abz]AAGM[Tyr(3-NO2)]-NH2)
7.18	0.0668	5.54	0.0105	12	0.0148	12.6	0.0323	CC(C)C[C@H](NC(=O)[C@@H]1CCCN1C(=O)[C@H](Cc1c[nH]c2ccccc12)NC(=O)[C@H](CO)NC(=O)c1ccccc1N)C(=O)N[C@@H](Cc1ccc(O)c([N+](=O)[O-])c1)C(N)=O (H-[2Abz]SWPL[Tyr(3-NO2)]-NH2)
7.06	0.0192	4.34	0.00133	10.1	0.00183	9.1	0.004	NC(=O)C[C@H](NC(=O)CNC(=O)[C@H](Cc1cnc[nH]1)NC(=O)[C@H](Cc1cnc[nH]1)NC(=O)c1ccccc1N)C(=O)N[C@@H](Cc1ccc(O)c([N+](=O)[O-])c1)C(N)=O (H-[2Abz]HHGN[Tyr(3-NO2)]-NH2)
10.8	0.0595	7.02	0.0015	31.4	0.0102	22.3	0.031	C[C@H](NC(=O)c1ccccc1N)C(=O)N[C@@H](CC(N)=O)C(=O)NCC(=O)N[C@@H](Cc1cnc[nH]1)C(=O)N[C@@H](Cc1ccc(O)c([N+](=O)[O-])c1)C(N)=O (H-[2Abz]ANGH[Tyr(3-NO2)]-NH2)
10.7	0.0855	3.05	0.00483	20.9	0.0128	22.1	0.0462	C[C@@H](O)[C@H](NC(=O)CNC(=O)c1ccccc1N)C(=O)NCC(=O)N[C@@H](CC(N)=O)C(=O)N[C@@H](Cc1ccc(O)c([N+](=O)[O-])c1)C(N)=O (H-[2Abz]GTGN[Tyr(3-NO2)]-NH2)
4.21	0.0305	5.63	0.00433					C[C@H](NC(=O)c1ccccc1N)C(=O)N[C@@H](Cc1cnc[nH]1)C(=O)N[C@@H](CO)C(=O)N[C@@H](CS)C(=O)N[C@@H](Cc1ccc(O)c([N+](=O)[O-])c1)C(N)=O (H-[2Abz]AHSC[Tyr(3-NO2)]-NH2)
9.76	0.0108	14.9	0.00117			17.2	0.0025	NC(=O)[C@H](Cc1ccc(O)c([N+](=O)[O-])c1)NC(=O)[C@H](CC(=O)O)NC(=O)[C@H](CO)NC(=O)[C@H](Cc1c[nH]c2ccccc12)NC(=O)[C@H](Cc1cnc[nH]1)NC(=O)c1ccccc1N (H-[2Abz]HWSD[Tyr(3-NO2)]-NH2)
10.5	0.222	3.06	0.027			23.3	0.227	C[C@H](NC(=O)CNC(=O)[C@H](C)NC(=O)[C@H](CO)NC(=O)c1ccccc1N)C(=O)N[C@@H](Cc1ccc(O)c([N+](=O)[O-])c1)C(N)=O (H-[2Abz]SAGA[Tyr(3-NO2)]-NH2)
85.9	0.0253	43.2	0.00167			106	0.006	CC(C)[C@H](NC(=O)[C@H](CC(=O)O)NC(=O)[C@H](CC(N)=O)NC(=O)c1ccccc1N)C(=O)N[C@@H](CC(=O)O)C(=O)N[C@@H](Cc1ccc(O)c([N+](=O)[O-])c1)C(N)=O (H-[2Abz]NDVD[Tyr(3-NO2)]-NH2)
89	0.0103	19.6	0.000667					C[C@H](NC(=O)c1ccccc1N)C(=O)N1CCC[C@H]1C(=O)NCC(=O)N[C@@H](CC(=O)O)C(=O)N[C@@H](Cc1ccc(O)c([N+](=O)[O-])c1)C(N)=O (H-[2Abz]APGD[Tyr(3-NO2)]-NH2)
